Source: PubChem BioAssay (several laboratories)
DNA FID counter – fluorescent intercalator displacement, NS3 helicase counter-screen; inhibition, % at 7.9 µM; DNA fluorescent intercalator displacement, fluorescence; 290,000 tested, 0.17% active; in the data active means inhibition above about 37%;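 further: 0% = vehicle and 100% = reference compound; higher means more ethidium bromide displaced from hairpin DNA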
MEKK3 PB1 HTS – MEKK3-MEK5 PB1 interaction, increase or decrease | Q99759 | bead-based flow cytometry, Alexa488-MEK5 binding to MEKK3; actives lie on both sides; 0 = blocked by unlabeled MEK5, 100 = vehicle | binding response (% of control), % at 10 µM | 290,000 tested, 1.4% active | AID 1529;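 active means binding response more than 3 SD above or below the average of its plate-row segment, actives on both sides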;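 further: Alexa488 bead fluorescence after subtracting the streptavidin-only scavenger bead signal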
Target sequence (Q99759 whole entry, looked up): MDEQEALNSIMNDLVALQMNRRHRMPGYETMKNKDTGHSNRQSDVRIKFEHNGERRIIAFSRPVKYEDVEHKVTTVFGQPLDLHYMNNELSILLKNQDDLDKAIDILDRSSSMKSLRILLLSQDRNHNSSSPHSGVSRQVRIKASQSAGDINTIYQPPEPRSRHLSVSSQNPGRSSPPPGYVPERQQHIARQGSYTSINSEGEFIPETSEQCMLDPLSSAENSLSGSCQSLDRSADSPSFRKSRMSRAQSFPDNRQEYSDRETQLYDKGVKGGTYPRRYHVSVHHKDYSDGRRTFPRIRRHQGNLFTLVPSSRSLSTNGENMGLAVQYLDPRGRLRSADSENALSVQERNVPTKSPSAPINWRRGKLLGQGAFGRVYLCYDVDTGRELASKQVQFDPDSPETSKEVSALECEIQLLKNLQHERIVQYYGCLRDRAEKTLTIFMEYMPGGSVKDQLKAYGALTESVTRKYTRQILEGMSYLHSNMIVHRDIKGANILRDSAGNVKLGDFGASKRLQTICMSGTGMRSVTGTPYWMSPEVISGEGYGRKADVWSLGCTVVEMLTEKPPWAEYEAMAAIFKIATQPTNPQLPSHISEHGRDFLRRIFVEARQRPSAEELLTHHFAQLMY
MEKK2mut PB1 HTS – signal of MEK5 binding to mutant human MEKK2 PB1 domain | bead flow cytometry, Alexa488-MEK5 binding to MEKK2 mutant | 290,000 tested, 0.35% active | AID 1530 | percent response, % at 10 µM; in the data active means percent response above about 24%, passing the limit was not always enough
T cruzi repl – blocks replication of Trypanosoma cruzi; T. cruzi beta-gal in NIH3T3, luminescence, 90 h; inhibition, % (no concentration beside the values); 300,000 tested, 1.4% active;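 active means mean inhibition across valid replicates above about 55%, limit read from the data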;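 further: signal also drops with host cell toxicity which is not excluded here; 0% = plate median of DMSO wells and 100% = zero luminescence signal; higher percent means less beta-gal luminescence so fewer parasites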
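Test system: β-gal T. cruzi (Tulahuen C4) inside NIH/3T3 cells / Quantity: 5,000 cells/well / Measured by: luminescence from GalScreen with 0.05% NP40, read after 60 min / Medium: DMEM plus 2% FBS / Measure: parasite load inhibition, % / Reagent: Tulahuen C4 trypomastigotes, 5000/well / Schedule: co-culture of at least 90 h after 3 h attachment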
MEKK2 WT-MEK5 – raises or lowers MEK5 binding to wildtype human MEKK2 PB1 domain. bead flow cytometry, Alexa488-MEK5 binding to MEKK2 WT; actives lie on both sides. 290,000 tested, 1.1% active. binding response (% of control), % at 10 µM. AID 1531; in the data active means binding response below about 67% or above about 130%
NS3 helicase inh – blocks Hepatitis C virus NS3 helicase unwinding; NS3 helicase DNA unwinding, Cy5 molecular beacon fluorescence; inhibition, % at 10.9 µM; 290,000 tested, 0.56% active; AID 1800;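 active means inhibition above the mean of all tested compounds plus 3 SD, set per campaign, cut at about 35% in these data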;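 further: 0% = DMSO wells and 100% = thioflavine S control wells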
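System: HCV NS3 helicase fragment; control set: DMSO and thioflavine S; technique: Cy5 fluorescence at 0 and 60 min, beacon hairpin quenching; reagent: beacon DNA duplex substrate plus ATP; replicates: singlicate; schedule: 1 h reaction at 25 °C, ATP-initiated; medium: MOPS buffer pH 6.5 with MgCl2, DTT, Tween20, BSA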
* marks the source's active call; other numbers are inactive results; · = no result shown; [ ] = another dose, or the depositor's remark. Compounds with a hit are over-represented: about 4.1% of the library has one in this group of screens.

SMILES	DNA FID counter	MEKK3 PB1 HTS	MEKK2mut PB1 HTS	T cruzi repl	MEKK2 WT-MEK5	NS3 helicase inh
CCOc1ccc(CN2CCN(CC(O)Cn3c4ccccc4c4ccccc43)CC2)cc1 (stereo unspecified)	25	104	9	30	138*	-84
CCn1c(NCc2cc(Br)ccc2NS(=O)(=O)c2ccc(C)cc2)nc2ccccc21	-4	99	4	64*	107	17
O=C(CNC(=O)c1ccccc1)Nc1cccc(C(F)(F)F)c1	0	93	-115	-12	43*[inhibitor]	0
Cc1[nH]c2c(ccc3cccnc32)c1C	-5	91	-3	-19	89	0
CCOc1ccc(/C=N/NC(=O)C2(O)c3ccccc3-c3ccccc32)cc1	-10	96	-1	-27	100	-5
COCCn1c(SCC(=O)Nc2ccc(C)cc2)nc2c(oc3ccccc32)c1=O	-1	113	0	-7	101	-12
CSCCC(NS(=O)(=O)c1c(Cl)cccc1Cl)C(=O)O (stereo unspecified)	-2	101	-5	-16	96	0
NS(=O)(=O)c1ccc(CCNC(=O)c2ccc3ccccc3n2)cc1	-11	99	5	4	-3.0*	8
CC(C)CNC(=O)c1cccc(NC(=O)C(C)Oc2ccccc2)c1 (stereo unspecified)	-15	103	7	10	104	4
CC(=O)O[C@H]1C(=O)[C@@]2(C)C([C@H](OC(=O)c3ccccc3)[C@]3(O)C[C@H](OC(=O)[C@H](O)[C@@H](NC(=O)c4ccccc4)c4ccccc4)C(C)=C1C3(C)C)[C@]1(OC(C)=O)CO[C@@H]1C[C@H]2O (stereo partly specified)	-51	106	0	61*	97	-54
CCc1ccc(NC(=O)COC(=O)CCc2nc3cc(S(=O)(=O)N(CC)CC)ccc3n2C)cc1	-26	94	5	7	109	19
CC1CCN(C2CCN(S(=O)(=O)c3ccc(C(F)(F)F)cc3)CC2)CC1	1	100	8	13	103	-9
Cc1ccc2nc(CSc3nnc(-c4ccco4)n3-c3ccccc3)cc(=O)n2c1	-22	101	4	-1	101	4
O=C(Nc1nc(-c2ccccn2)cs1)c1cc2ccccc2o1	-6	97	-2	77*	95	3
CCN1CCN(CCCNC(=O)c2cc3c(=O)[nH]c4ccccc4c3s2)CC1	15	100	2	16	105	-6
CCCCn1c(N)c(N(CC)C(=O)C(c2ccccc2)c2ccccc2)c(=O)[nH]c1=O	-14	82	64*	-10	100	7
COc1ccc(/C=C/C(=O)NC(CCSC)C(=O)O)cc1 (stereo unspecified)	-4	104	-10	-1	89	-7
O=[N+]([O-])c1ccc(Cl)c2c1C1C=CCC1C(c1ccccn1)N2 (stereo unspecified)	10	100	-8	-5	98	22
O=C(COc1ccc(Br)cc1)OCCN1CCCCC1	0	105	14	-5	112	10
Cc1cc(C)n(-c2ccc3cccc(NS(C)(=O)=O)c3n2)n1	-11	108	2	60*	104	2
CC(=O)Nc1ccc(S(=O)(=O)N(C)Cc2ccccc2)cc1	-7	104	-1	-6	108	-2
COc1cccc(CC2(CO)CCCN(Cc3ccc(CN4CCCCC4)s3)C2)c1 (stereo unspecified)	13	101	9	71*	122	11
O=C(COc1cccnc1[N+](=O)[O-])N1N=C(c2ccc(Cl)cc2)CC1c1ccco1 (stereo unspecified)	-1	102	-3	56*	97	2
CNC(=S)N(Cc1ccc2c(c1)OCO2)C1CC(=O)N(c2ccccc2)C1=O (stereo unspecified)	0	104	3	-4	102	16
C/C(Cl)=C\Cn1c(O)c(N=NC(N)=S)c2cc(Br)ccc21	5	99	-8	77*	85	9
Cc1cccc(-n2ncc3c2CCCC3NC(=O)C2=CC(=O)CC(C)(C)O2)c1C (stereo unspecified)	-28	105	0	3	105	-14
Cc1ccc(NC(=O)CN(C)C(=O)COC(=O)C2=COCCO2)cc1	·	·	·	-9	·	·
CCc1nnc(NC(=O)C2CCCN2C(=O)Nc2ccc(Cl)cc2)s1 (stereo unspecified)	-10	102	1	3	103	7
O=[N+]([O-])c1cc([N+](=O)[O-])c2n[nH]c(-c3ccccc3)c2c1	1	99	-12	71*	90	1
CCCN(CCC)CCNC(=O)C1CCN(Cc2nc(-c3ccc(Cl)cc3)oc2C)CC1	36	103	5	73*	125	-30
